Results as given in ChEMBL document CHEMBL5321214, “Targeting the multifaceted neurotoxicity of Alzheimer's disease by tailored functionalisation of the curcumin scaffold” (Eur J Med Chem, 2023).
Calls of active or inactive are those of the source. No cut-off for these calls is given here.

Columns and labels:
[1] = system: Microglia; experiment: Antiinflammatory activity against Sprague-Dawley rat microglial cells assessed as inhibition of LPS-induced IL-1 beta production at 1 uM pretreated with compound for 1 hr followed by LPS stimulation for 24 hrs by ELISA; assay type: functional, cell-based; conditions: time 25.0 hrs
Outline: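 Primary cortical rat microglia in DMSO (≤0.1%) or vehicle for 1 h, then 100 ng/mL LPS for 24 h. TNF-α and IL-1β in culture medium by ELISA against standard curves (pg/mL), expressed as % of LPS-stimulated cultures. Mean ± SEM of 3 independent experiments; one-way ANOVA, Holm-Sidak test.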

[2] = system: Microglia; experiment: Antiinflammatory activity against Sprague-Dawley rat microglial cells assessed as downregulation of TNF-alpha mRNA expression at 2.5 uM pretreated with compound for 1 hr followed by LPS stimulation for 6 hrs by real-time PCR analysis; assay type: functional, cell-based; conditions: time 7.0 hrs
Outline: (§1)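 Primary cortical microglia (postnatal day 1 rat pups, shaken off mixed glial cultures, ~97% Iba1-positive). Compound (DMSO ≤0.1%) for 1 h, then 100 ng/mL ultra-pure E. coli LPS for 6 h. QIAzol RNA extraction, SuperScript IV reverse transcription, real-time PCR. Mean ± SEM, n = 3 in triplicate; one-way ANOVA, Holm-Sidak test.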

[3] = system: Microglia; experiment: Antiinflammatory activity against Sprague-Dawley rat microglial cells assessed as downregulation of IL-1 beta mRNA expression at 2.5 uM pretreated with compound for 1 hr followed by LPS stimulation for 6 hrs by real-time PCR analysis; assay type: functional, cell-based; conditions: time 7.0 hrs; outline: as §1
[4] = system: Microglia; experiment: Antiinflammatory activity against Sprague-Dawley rat microglial cells assessed as downregulation of NLRP3 mRNA expression at 2.5 uM pretreated with compound for 1 hr followed by LPS stimulation for 6 hrs by real-time PCR analysis; assay type: functional, cell-based; conditions: time 7.0 hrs; outline: as §1
[5] = system: SH-SY5Y; experiment: Cytotoxicity against human SH-SY5Y cells assessed as decrease in cell viability at >2.5 uM incubated for 24 hrs by MTT assay; assay type: toxicity, cell-based
Outline: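 SH-SY5Y, 2×10^4 cells/well, grown 24 h then exposed 24 h (1.25–40 μM) at 37 °C, 5% CO2. MTT 0.5 mg/mL in HBSS for 2 h, washed, formazan dissolved in isopropanol, read at 570 nm (reference 690 nm).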

[6] = Toxicity against Drosophila W1118 assessed as minimum toxic concentration by measuring eclosion rate measured for 72 hrs
[7] = system: Drosophila; experiment: Antioxidant activity in Spastin Drosophila (Tubulin/Gal4 RNAi DSpast) neurodegenerative model assessed as decrease in intracelluar ROS level in brain at 10 uM flies raised in compound-enriched food by DHE staining based fluorescence analysis; assay type: functional, organism-based
Outline: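 Spastin-RNAi (Tubulin-Gal4 cross, 28 °C) third-instar larvae raised on compound-enriched food, dissected in HL3, stained 30 min with 30 μM DHE, fixed in 4% PFA, DAPI counterstained. Confocal imaging (DHE 580–630 nm); two 2500 μm² ROIs per muscle or two 1900 μm² ROIs per brain, 10–15 larvae per group; DHE/DAPI ratio.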

For CCCCn1cc(C/C(C(=O)/C=C/c2ccc(OC)cc2)=C(O)\C=C\c2ccc(OC)cc2)nn1, the Activity [1] was “Active”, the Activity [2] was “Active” and the Activity [3] was “Active”. For the same compound, the Activity [4] was “Active”, the Activity [5] was “Toxic” and the MTC [6] was 10 µM. The Activity [7] was “Active”.
